The subject of data set [1] is Cryptococcus neoformans. As to the kind of experiment: Antimicrobial activity against Cryptococcus neoformans ATCC 90113 by CLSI method. The data set is classed as functional. The method in brief: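 C. neoformans in Sabouraud dextrose broth, inoculum per the 0.5 McFarland standard. Saline serial dilutions of DMSO samples were tested in duplicate, with a final top concentration of 20 μg/mL. OD 630 nm was read before and after incubation. IC50 was derived from % growth versus concentration. MIC was judged visually as the lowest concentration with no detectable growth. Amphotericin B served as the drug control.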

Data set [2] has as its system Candida albicans. In words: Antimicrobial activity against Candida albicans ATCC 90028 by CLSI method. The data set is classed as functional. The method in brief: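 C. albicans inoculum was made to the 0.5 McFarland standard in Sabouraud dextrose broth or RPMI 1640. Samples came from DMSO stocks serially diluted in saline, in duplicate, starting at a final 20 μg/mL. Plates were read at OD 630 nm before and after incubation. IC50 came from the % growth versus concentration plot; MIC was the lowest concentration with no visible growth. Included: growth, solvent and blank controls, plus amphotericin B.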

Data set [3] concerns Aspergillus fumigatus. In words: Antimicrobial activity against Aspergillus fumigatus ATCC 90906 by CLSI method. It counts as functional. The method in brief:
(§1)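 Modified CLSI broth microdilution. DMSO stocks were serially diluted in saline and run in duplicate. Inoculum was set by the 0.5 McFarland standard in YM broth for MIC, or in RPMI-1640 + 5% Alamar Blue for IC50. The top final concentration was 20 μg/mL. Fluorescence (544ex/590em) was read before and after incubation. IC50 was taken from % growth versus concentration; MIC was read visually as no blue-to-pink change.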

The test system of data set [4] is Cryptococcus neoformans. In words: Antimicrobial activity against Cryptococcus neoformans ATCC 90113 by alamar blue assay. It counts as functional, organism-based.
Data set [5] concerns Candida albicans. In words: Antimicrobial activity against Candida albicans ATCC 90028 by alamar blue assay. The data set is classed as functional, organism-based.
Data set [6] concerns Aspergillus fumigatus. As to the kind of experiment: Antimicrobial activity against Aspergillus fumigatus ATCC 90906 by alamar blue assay. It counts as functional, organism-based. The method in brief: as §1
The test system of data set [7] is Nakaseomyces glabratus. In words: Antimicrobial activity against Candida glabrata ATCC 90030 by CLSI method. It counts as functional. The method in brief:
(§2)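 Modified CLSI microdilution. DMSO samples were serially diluted in saline and tested in duplicate against inoculum adjusted by the 0.5 McFarland standard. The final test range started at 20 μg/mL. Plates were read before and after incubation. IC50 came from % growth versus concentration; MIC was the lowest concentration without visible growth. Growth, solvent, blank and amphotericin B controls were on each plate.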

Data set [8] concerns Pichia kudriavzevii. As to the kind of experiment: Antimicrobial activity against Candida krusei ATCC 6258 by CLSI method. The data set is classed as functional. The method in brief: as §2
Data set [9] relates to Nakaseomyces glabratus. As to the kind of experiment: Antimicrobial activity against Candida glabrata ATCC 90030 by alamar blue assay. The data set is classed as functional, organism-based. (In general: Resazurin is reduced to fluorescent resorufin, in cell work by metabolically active cells.)
Data set [10] relates to Pichia kudriavzevii. In words: Antimicrobial activity against Candida krusei ATCC 6258 by alamar blue assay. The data set is classed as functional, organism-based.
Data set [11] can be described thus: Cytotoxicity against african green monkey Vero cells after 48 hrs by neutral red assay. The data set is classed as cell-based. The note with it: chlorocebus sabaeus, read-out: TC50. The method in brief:
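VERO kidney cells were seeded at 25,000 cells/well and incubated 24 h. Samples were added up to 10 μg/mL and incubated a further 48 h. Viable cells were counted by neutral red uptake. IC50 came from growth-inhibition dose curves. Doxorubicin was the positive control and DMSO the vehicle control.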

Data set [12] in a line: Selectivity index, ratio of TC50 for african green monkey Vero cells to IC50 for Cryptococcus neoformans ATCC 90113. The data set is classed as toxicity, cell-based. The following applies: read-out: Selectivity Index.

Structures are written as SMILES. A value given as a limit tells only on which side of the number the result lay.

For the compound `COc1cccc(Sc2cc3ccccc3[n+](CCCCCC3CCCCC3)c2)c1.[I-]`, the MFC in the data set on Cryptococcus neoformans [1] is 2.5 µg/mL; against Candida albicans [2] it was 10 µg/mL; in the data set with Aspergillus fumigatus [3], 20 µg/mL; with Nakaseomyces glabratus [7], greater than 20 µg/mL; with Pichia kudriavzevii [8] it was 1.3 µg/mL. Also, the MIC (in general, the smallest concentration in the dilution series that meets the test's criterion for growth inhibition) amounted to 0.6 µg/mL against Cryptococcus neoformans [1]; 5 µg/mL with Candida albicans [2]; 10 µg/mL against Aspergillus fumigatus [3]; 20 µg/mL against Nakaseomyces glabratus [7]; 1.3 µg/mL against Pichia kudriavzevii [8]. The IC50 (in general, the concentration that inhibits the measured activity by half) in the data set with Cryptococcus neoformans [4] was found to be 0.4 µg/mL; in the data set with Candida albicans [5], 2.7 µg/mL; with Aspergillus fumigatus [6], 5.5 µg/mL; with Nakaseomyces glabratus [9] it was 16 µg/mL; with Pichia kudriavzevii [10], 0.6 µg/mL. Moreover, the CC50 at 48 h in data set [11] stood at 4.5 µg/mL. Besides, in [12], the selectivity ratio is 11.
Turning to `Oc1ccccc1Sc1cc2ccccc2[n+](CCCCCC2CCCCC2)c1.[I-]`, the MFC with Cryptococcus neoformans [1] is 1.3 µg/mL; in the data set on Candida albicans [2], 20 µg/mL; against Aspergillus fumigatus [3], greater than 20 µg/mL; against Nakaseomyces glabratus [7] it was greater than 20 µg/mL; against Pichia kudriavzevii [8] it was 10 µg/mL. In addition, the MIC was determined as 1.3 µg/mL against Cryptococcus neoformans [1]; 10 µg/mL in the data set with Candida albicans [2]; 10 µg/mL against Aspergillus fumigatus [3]; 20 µg/mL in the data set with Nakaseomyces glabratus [7]; 10 µg/mL in the data set with Pichia kudriavzevii [8]. Besides, the IC50 was found to be 1 µg/mL with Cryptococcus neoformans [4]; 4.7 µg/mL in the data set with Candida albicans [5]; 3.9 µg/mL with Aspergillus fumigatus [6]; 12 µg/mL in the data set on Nakaseomyces glabratus [9]; 4.4 µg/mL with Pichia kudriavzevii [10]. Further, in [11], the CC50 at 48 h stood at 9.3 µg/mL. The selectivity ratio in data set [12] is 9.3.
For `N#Cc1ccccc1Sc1cc2ccccc2[n+](CCCCCC2CCCCC2)c1.[I-]`, the MFC was 10 µg/mL in the data set with Cryptococcus neoformans [1]; 10 µg/mL in the data set with Candida albicans [2]; 20 µg/mL against Aspergillus fumigatus [3]; 20 µg/mL in the data set with Nakaseomyces glabratus [7]; 5 µg/mL in the data set with Pichia kudriavzevii [8]. In addition, the MIC in the data set on Cryptococcus neoformans [1] is 1.3 µg/mL; against Candida albicans [2] it was 10 µg/mL; with Aspergillus fumigatus [3], 19 µg/mL; in the data set on Nakaseomyces glabratus [7] it was 20 µg/mL; against Pichia kudriavzevii [8], 2.5 µg/mL. Besides, the IC50 in the data set on Cryptococcus neoformans [4] was found to be 1.1 µg/mL; in the data set with Candida albicans [5], 3.3 µg/mL; with Aspergillus fumigatus [6] it was 5 µg/mL; with Nakaseomyces glabratus [9], 12 µg/mL; with Pichia kudriavzevii [10], 0.7 µg/mL. In data set [11], the CC50 at 48 h was found to be 10 µg/mL. The selectivity ratio in data set [12] was determined as 9.1.
With `Fc1cccc(Sc2cc3ccccc3[n+](CCCCCC3CCCCC3)c2)c1.[I-]`, the MFC is 2.5 µg/mL against Cryptococcus neoformans [1]; 10 µg/mL in the data set on Candida albicans [2]; 20 µg/mL against Aspergillus fumigatus [3]; 20 µg/mL against Nakaseomyces glabratus [7]; 1.3 µg/mL against Pichia kudriavzevii [8]. Moreover, the MIC against Cryptococcus neoformans [1] was determined as 0.6 µg/mL; against Candida albicans [2] it was 5 µg/mL; against Aspergillus fumigatus [3], 10 µg/mL; in the data set on Nakaseomyces glabratus [7], 20 µg/mL; with Pichia kudriavzevii [8], 0.6 µg/mL. Besides, the IC50 with Cryptococcus neoformans [4] was 0.5 µg/mL; in the data set on Candida albicans [5] it was 2.7 µg/mL; with Aspergillus fumigatus [6], 5.3 µg/mL; in the data set with Nakaseomyces glabratus [9], 12 µg/mL; in the data set with Pichia kudriavzevii [10], 0.3 µg/mL. Besides, the CC50 at 48 h in [11] came out at 6.6 µg/mL. For the same compound, in data set [12], the selectivity ratio was found to be 13.
For `Cc1ccccc1Sc1cc2ccccc2[n+](CCCCCC2CCCCC2)c1.[I-]`, the MFC in the data set with Cryptococcus neoformans [1] is 1.3 µg/mL; against Candida albicans [2], 10 µg/mL; against Aspergillus fumigatus [3], greater than 20 µg/mL; in the data set on Nakaseomyces glabratus [7], 20 µg/mL; against Pichia kudriavzevii [8], 1.3 µg/mL. Besides, the MIC in the data set with Cryptococcus neoformans [1] was 0.6 µg/mL; in the data set on Candida albicans [2], 5 µg/mL; in the data set on Aspergillus fumigatus [3], 10 µg/mL; with Nakaseomyces glabratus [7], 20 µg/mL; in the data set with Pichia kudriavzevii [8] it was 1.3 µg/mL. Moreover, the IC50 is 0.3 µg/mL with Cryptococcus neoformans [4]; 1.7 µg/mL with Candida albicans [5]; 4.8 µg/mL in the data set on Aspergillus fumigatus [6]; 13 µg/mL with Nakaseomyces glabratus [9]; 0.6 µg/mL with Pichia kudriavzevii [10]. In addition, the CC50 at 48 h in data set [11] is 4 µg/mL. Further, the selectivity ratio in data set [12] is 13.

These data come from ChEMBL document CHEMBL1772938, “Optimization of 3-(phenylthio)quinolinium compounds against opportunistic fungal pathogens” (Eur J Med Chem, 2011).
